Experimental data: paper PMC3579011 (Molecular cancer research : MCR, 2012)
Positions of bridges follow the written chain, without caps; N, C: chain ends. No end group written: not given here.

Tests used:
[1] = tested on: DU145, UMUC3 and J82 cells; assay: LDH release with autophagy inhibitor, DU145, UMUC3, J82; type: cell-based, human; settings: bafilomycin A1 40–400 nM added 1 hour prior to CLT1 (25 µg/ml) + FN, 24 hours
Outline: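 DU145, UMUC3 and J82 cells at about 50% confluence received 40 to 400 nmol/L bafilomycin A1 plus test peptide with fibronectin for 24 h. Cell death was measured as LDH release using a cytotoxicity detection kit. Values were normalized to background death of control cells treated without peptide in the same medium.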

DU145 cells [2] = assay: LDH release cytotoxicity assay, DU145; type: cell-based
DU145 cells [3] = assay: Uptake of fluorescein-CLT1 by fluorescence microscopy, DU145; type: cell-based, human; settings: nocodazole 10 µM, 24 hours, versus DMSO
Outline: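 DU145 cells were grown on vitronectin-coated coverslips and exposed 24 h to fluorescein-conjugated peptide alone or with nocodazole, with DMSO as vehicle. Cells were fixed in 4% paraformaldehyde and stained with DAPI. Uptake was scored by fluorescence microscopy at ×40 as the percentage of peptide-positive cells per optical field.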

[4] = tested on: primary human bladder epithelial cells (HBEC); assay: LDH release cytotoxicity assay, primary bladder epithelial cells; type: cell-based; settings: CLT1 75 µg/ml, 24 hours
Outline: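 Primary human bladder epithelial cells were kept in serum-free Prostalife basal medium with supplements at 37°C and 5% CO2, and treated at about 50% confluence. Peptide diluted in water was added for 24 h in 2% serum alone, or with fibronectin or fibrinogen. Cell death was read as LDH release, expressed as a percentage of maximal release from camptothecin plus 100 nmol/L staurosporine.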

angiogenic endothelium = settings: cited from earlier work
[5] = tested on: LC3 in UMUC3 and J82 cells; assay: LC3 conversion; type: cell-based, human; settings: CLT1 25 µg/ml, 2% serum + FN, 24 hours
Outline: (§1)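 Cells were lysed by subcellular protein fractionation to obtain the cytoplasmic fraction, or in 2× SDS sample buffer. Proteins were run on SDS-PAGE and transferred to PVDF, with 0.05% Ponceau S staining to check equal loading. Blots were blocked in 5% BSA and probed overnight at 4°C with anti-cathepsin D or anti-LC3B, then detected with peroxidase-conjugated anti-rabbit or anti-mouse IgG and enhanced chemiluminescence.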

[6] = tested on: 786-0 kidney cancer cells; assay: CLT1-induced cell death, 786-0; type: cell-based, human
[7] = tested on: cathepsin D (lysosome leakage) in DU145, UMUC3 and J82 tumor cells; assay: Cathepsin D in cytosolic fraction; type: cell-based, human; settings: CLT1 75 µg/ml, 24 hours
Outline: as §1

[8] = tested on: bladder tumor cells (J82, T24, UMUC3, TCCSUP); assay: LDH release cytotoxicity assay, bladder tumor cells; type: cell-based; settings: CLT1 75 µg/ml, 24 hours; even in the presence of urine
[9] = tested on: bladder and prostate tumor cells; assay: Internalization of fluorescein-CLT1 with fibronectin or fibrinogen; type: cell-based, human; settings: FN or FG each 30 µg/ml
Outline: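 Cells were grown on vitronectin-coated coverslips and incubated 24 h with fluorescein-conjugated peptide in 2% serum with fibronectin or fibrinogen. They were then fixed in 4% paraformaldehyde and mounted in DAPI-containing medium. Internalization was scored by fluorescence microscopy at ×40 as the percentage of peptide-positive cells per optical field.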

[10] = tested on: human bladder (J82, T24, UMUC3, TCCSUP), prostate (DU145), kidney (RCC4), breast (MDA-MB-231) and lung (A549) tumor cell lines; assay: LDH release cytotoxicity assay, panel of tumor cell lines; type: cell-based; settings: without CLT1

CO/C1=C\C(C)=C\[C@@H](C)[C@@H](O)[C@@H](C)C/C(C)=C/C=C/[C@H](OC)[C@@H]([C@@H](C)[C@@H](O)[C@H](C)[C@@]2(O)C[C@@H](O)[C@H](C)[C@@H](C(C)C)O2)OC1=O [bafilomycin A1, Bafilomycin A1]
effect on CLT1 cytotoxicity (LDH release) [1]: significantly reduced

COC(=O)Nc1nc2ccc(C(=O)c3cccs3)cc2[nH]1 [nocodazole, reference compound]
effect on CLT1 cytotoxicity (LDH release) (DU145 cells [2]; nocodazole 10 µM, CLT1 75 µg/ml, 24 hours, versus DMSO): significantly reduced | effect on CLT1 uptake (DU145 cells [3]): inhibited

CGLIIQKNEC (disulfide 1-10 (inferred)) [CLT1]
cytotoxic activity in primary bladder epithelial cells [4]: largely inactive | CLT1 concentration at which cytotoxicity reached a plateau (DU145 cells [2]; CLT1 7.5–150 µg/ml, 2% serum + 30 µg/ml fibronectin, 24 hours, LDH release): 75 µg/mL | cell death in the absence of plasma fibronectin (DU145 cells [2]; prostate tumor cells, FN-depleted serum): minimal cell death | anti-angiogenic activity in vivo (angiogenic endothelium): strong anti-angiogenic activity | LC3 conversion (autophagy marker) [5]: causes LC3 conversion | sensitivity to CLT1-induced cell death [6]: largely resistant | cathepsin D in cytoplasmic fraction (indicator for lysosome leakage) [7]: increased concentrations | cell death of bladder cancer cells [8]: extensive cell death

fibrinogen
effect on CLT1 uptake / internalization [9]: largely prevents

fibronectin
fibronectin concentration at which CLT1 cytotoxicity occurred (DU145 cells [2]; FN-depleted serum, CLT1 75 µg/ml, FN 3–100 µg/ml, within 24 hours, LDH release): 10 µg/mL | effect of protein alone on tumor cell fate [10]: no effect | effect on CLT1 uptake / internalization [9]: supports
